For series [1], the system named is MCF7. Nature of the series: Inhibition of clonogenic survival of human MCF7 cells after 10 days by microscopy. Format: functional, cell-based. The settings on record: MCF7, 240 h. Put shortly: (§1)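 Clonogenic survival: cells were treated at 0.1 to 20 µM for 10 days. Colonies were then fixed and stained, and counts were expressed as percent of vehicle control.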

Series [2] relates to MDA-MB-231. In words: Inhibition of clonogenic survival of endocrine-resistant human MDA-MB-231 cells after 10 days by microscopy. The format is functional, cell-based. The settings on record: MDA-MB-231, 240 h. The essentials:
as §1

Series [3] has as its system MCF7. In words: Inhibition of clonogenic survival of tumor necrosis factor-resistant human MCF7 cells after 10 days by microscopy. Format: functional, cell-based. The settings on record: MCF7, 240 h. The essentials: as §1
Series [4] deals with MCF7. In words: Induction of apoptosis in human MCF7 cells assessed as appearance of nucleosomes in cytoplasm at 9.4 uM after 24 hrs by ELISA relative to DMSO control. Format: functional. Put shortly: (§2)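 Apoptosis in MCF-7 cells was measured by a cell death detection ELISA after 24 h exposure at 8.3 or 9.4 µM. Values are mean ± SE of three independent experiments.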
(An ELISA detects its analyte on a solid surface through an enzyme-linked reagent.)

The nature of series [5]: Antiproliferative activity against human MCF10A cells at 100 uM after 24 hrs by MTT assay. Format: cell-based. The settings on record: mcf-10a. Put shortly:
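Normal MCF10A breast epithelial cells were exposed to drug at 0.1–100 µM for 24 h, and proliferation was measured. Values are mean ± SE of four independent experiments.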
In general terms: Tetrazolium assays rely on reduction of a dye to a coloured formazan, in cell work by metabolically active cells.

Series [6] relates to MCF7. In words: Increase in endogenous dihydrosphingosine level in tumor necrosis factor-resistant human MCF7 cells at 10 uM after 24 hrs by ESI/MS/MS analysis relative to DMSO control. Format: functional. Put shortly:
(§3)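 MCF-7, MDA-MB-231 or MCF-7TN-R cells were treated at 10 µM for 24 h, and cellular sphingolipid species were then quantified. Values are mean ± SE of two independent experiments.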

In series [7] the test system is MCF7. In words: Decrease in endogenous sphingosine-1-phosphate level in human MCF7 cells at 10 uM after by ESI/MS/MS analysis. The format is functional, cell-based. The essentials:
as §3

The subject of series [8] is MDA-MB-231. In words: Decrease in endogenous sphingosine-1-phosphate level in endocrine-resistant human MDA-MB-231 cells at 10 uM after by ESI/MS/MS analysis. The format is functional, cell-based. The essentials:
as §3

Series [9] has as its system MCF7. In words: Decrease in endogenous sphingosine-1-phosphate level in tumor necrosis factor-resistant human MCF7 cells at 10 uM after by ESI/MS/MS analysis. Format: functional, cell-based. Put shortly:
as §3

For series [10], the system named is MCF7. Nature of the series: Inhibition of clonogenic survival of human MCF7 cells at 0.1 to 20 uM after 10 days by microscopy. Format: functional, cell-based. The essentials: as §1
In series [11] the test system is MDA-MB-231. In words: Inhibition of clonogenic survival of endocrine-resistant human MDA-MB-231 cells at 0.1 to 20 uM after 10 days by microscopy. Format: functional, cell-based. Put shortly:
as §1

The test system of series [12] is MCF7. Nature of the series: Inhibition of clonogenic survival of tumor necrosis factor-resistant human MCF7 cells at 0.1 to 20 uM after 10 days by microscopy. The format is functional, cell-based. Put shortly:
as §1

The test system of series [13] is MCF7. In words: Induction of apoptosis in human MCF7 cells assessed as appearance of nucleosomes in cytoplasm at 8.3 uM after 24 hrs by ELISA relative to DMSO control. The format is functional. Put shortly:
as §2

Series [14] has as its system MCF7. Nature of the series: Selectivity for tumor necrosis factor-resistant human MCF7 cells over human MCF10A cells.
Series [15] relates to MCF7. In words: Increase in endogenous sphingosine-1-phosphate level in human MCF7 cells at 10 uM after by ESI/MS/MS analysis. Format: functional, cell-based. The essentials:
as §3

Series [16] has as its system MDA-MB-231. In words: Increase in endogenous sphingosine-1-phosphate level in endocrine-resistant human MDA-MB-231 cells at 10 uM after by ESI/MS/MS analysis. The format is functional, cell-based. Put shortly: as §3
The test system of series [17] is MCF7. In words: Increase in endogenous sphingosine-1-phosphate level in tumor necrosis factor-resistant human MCF7 cells at 10 uM after by ESI/MS/MS analysis. Format: functional, cell-based. Put shortly: as §3

Active and inactive are the calls of the source. No cut-off for these calls is given here.

In general, IC50 refers to the concentration needed to halve the response being measured.

`CCCCCCCCCCCCCCNC(=O)[C@H](CO)/N=C/c1ccccc1`: the IC50 was 4.7 µM with MCF7 [1], 2.4 µM with MDA-MB-231 [2] and 7.7 µM with MCF7 [3]. The “fold change (FC)” value was found to be 5.4 in the series on MCF7 [4] and 50 in the series on MCF7 [6]. The Activity entry in [5] is “Non-toxic”. Also, the outcome with MCF7 [7], in the series with MDA-MB-231 [8], in the series on MCF7 [9], with MCF7 [10], with MDA-MB-231 [11] and with MCF7 [12] was Active.
As to `CCCCCCCCCCCCCCNC(=O)[C@H](CO)NCc1ccccc1`, the IC50 was 5 µM in the series on MCF7 [1], 10.5 µM in the series on MDA-MB-231 [2] and 15.2 µM with MCF7 [3]. The result with MCF7 [10], in the series with MDA-MB-231 [11] and with MCF7 [12] was Active.
For the compound `CCCCCCCCCCCCCCNC(=O)[C@H](CO)NC(C)=O`, the IC50 is 44.7 µM in the series with MCF7 [1], 75.1 µM in the series with MDA-MB-231 [2] and 52.7 µM in the series on MCF7 [3]. Also, the result with MCF7 [10], in the series on MDA-MB-231 [11] and with MCF7 [12] was Active.
For the compound `CCCCCCCCCCCCCCC[C@H](O)[C@@H](CO)NC(=O)CCCCCCC` (single isomer, unassigned), the IC50 in the series on MCF7 [1] is 31.7 µM; with MDA-MB-231 [2] it was 41.4 µM; in the series with MCF7 [3], 49.6 µM.
On to `CCCCCCCCCCCCCCNC(=O)[C@H](CO)NC(=O)C1CCCCC1`, for which the IC50 turned out to be 7.2 µM in the series with MCF7 [1], 11.5 µM in the series with MDA-MB-231 [2] and 23.5 µM with MCF7 [3]. Also, the outcome with MCF7 [10], in the series on MDA-MB-231 [11] and in the series on MCF7 [12] was Active.
On to `CCCCCCCCCCCCC/C=C/[C@@H](O)[C@H](CO)NC(=O)CCCCCCC`, for which the IC50 in the series with MCF7 [1] is 4.2 µM; in the series on MDA-MB-231 [2] it was 3 µM; in the series on MCF7 [3], 8.6 µM. Moreover, in the series on MCF7 [13], the “fold change (FC)” value was 5. For the same compound, in series [5], the Activity entry is given as “Non-toxic”. Besides, in the series with MCF7 [14], the Ratio is more than 50. Moreover, the result in the series on MCF7 [15], in the series on MDA-MB-231 [16] and in the series with MCF7 [17] was Active.
Turning to `CCCCCCCCCCCCCCNC(=O)[C@H](CO)NC(=O)c1cc(OC)cc(OC)c1`, the IC50 in the series on MCF7 [1] was 11.2 µM; in the series on MDA-MB-231 [2], 6.6 µM; with MCF7 [3], 15 µM. In addition, the outcome with MCF7 [10], with MDA-MB-231 [11] and in the series on MCF7 [12] was Active.
For `CCCCCCCCCCCCCCNC(=O)[C@H](CO)NC(=O)C(C)(C)C`, the results for the IC50 in the series with MCF7 [1], in the series on MDA-MB-231 [2] and with MCF7 [3] were 6.7 µM, 6.1 µM and 11.1 µM, respectively. The outcome in the series with MCF7 [10], with MDA-MB-231 [11] and in the series on MCF7 [12] was Active.

(Values after ChEMBL document CHEMBL1153523, “Design, synthesis, and biological activity of a family of novel ceramide analogues in chemoresistant breast cancer cells” (J Med Chem, 2009).)
